# Results collected from several papers.
# Protocols differ between the studies behind these lines.
# ACVR2A: Activin receptor type-2A (ACVR2A, Homo sapiens, UniProt P27037)
# SLC10A2: Ileal sodium/bile acid cotransporter (SLC10A2, Homo sapiens, UniProt Q12908)
# Methionyl-tRNA synthetase, putative: Methionyl-tRNA synthetase, putative (Trypanosoma brucei brucei, UniProt Q38C91)
# PIP4K2A: Phosphatidylinositol 5-phosphate 4-kinase type-2 alpha (PIP4K2A, Homo sapiens, UniProt P48426)
# STK35: Serine/threonine-protein kinase 35 (STK35, Homo sapiens, UniProt Q8TDR2)
# PHIP BD2: PHIP, BD2 (Homo sapiens, UniProt Q8WWQ0)
Structure (SMILES),target,test,test system,setting,measurement,result
Nc1ncnc2occ(-c3ccc(NC(=O)Nc4cc(C(F)(F)F)ccc4F)cc3)c12,"Cyclin-dependent kinase-like 3 (CDKL3, Homo sapiens, UniProt Q8IVW4)",cell-free assay,,20 µM,remaining signal,0.8%
Cn1c2c(c3ccc(Cl)c(Cl)c31)C(C#N)C1(CCN(C(=O)OC(C)(C)C)CC1)NC2=O (racemic),ACVR2A,"thermal stability, DSF",,10 µM,ΔTm,0 °C
N#Cc1ccc(/C=C/CN(CC[C@H](N)C(=O)O)C[C@H]2O[C@@H](n3cnc4c(N)ncnc43)[C@H](O)[C@@H]2O)cc1,"Histone-lysine N-methyltransferase SETD2 (SETD2, Homo sapiens, UniProt Q9BYW2)","enzyme activity, inhibitor",,1 µM,activity vs control,108%
CC(C(=O)O)c1cccc(C(=O)c2ccccc2)c1 (stereo not drawn),SLC10A2,"transporter uptake, inhibitor, radiometric",,1 mM,inhibition,44%
CN1CCN(c2ccc([N+](=O)[O-])cc2NC(=O)c2ccccc2)CC1,"WD repeat-containing protein 5 (WDR5, Homo sapiens, UniProt P61964)","thermal stability, DSF",,100 µM,ΔTm,3.8 °C
O=C(Cc1cc(Cl)cc(Cl)c1)N1CCCC(c2nc3cc(Cl)c(F)cc3[nH]2)C1 (stereo not drawn),"Methionyl-tRNA synthetase, putative","thermal stability, DSF",,100 µM,ΔTm,7 °C
Cc1cc(NC(=O)c2cccc3cc(-c4cccc5[nH]nc(N)c45)ccc23)ccc1F,PIP4K2A,"enzyme activity, inhibitor",,0.1 µM,activity vs control,98%
CN(CCNCc1cc(Cl)cc(Cl)c1)c1nc2nc(Cl)ccc2[nH]1,"Methionyl-tRNA synthetase, putative","thermal stability, DSF",,100 µM,ΔTm,18.4 °C
COc1cc2ncnc(Nc3ccc(F)c(Cl)c3)c2cc1OCCCN1CCOCC1,SLC10A2,"transporter uptake, inhibitor, radiometric",,1 mM,inhibition,< 10%
Nc1ccn([C@H]2C[C@H](O)[C@@H](COP(=O)(O)OP(=O)(O)OP(=O)(O)O)O2)c(=O)n1,"DNA polymerase lambda (POLL, Homo sapiens, UniProt Q9UGP5)","enzyme activity, substrate",,,Km,0.016 µM
Cc1ccc(C(=O)Nc2ccc(CN3CCN(C)CC3)c(C(F)(F)F)c2)cc1C#Cc1cnc2cccnn12,STK35,"enzyme activity, inhibitor",,23.5 nM,remaining activity,98%
CCCCOc1cc(C(=O)NCCN(CC)CC)c2ccccc2n1,SLC10A2,"transporter uptake, inhibitor, radiometric",,1 mM,inhibition,68.8%
CC(=O)N[C@H]1CSSC[C@@H](C(=O)N[C@@H](Cc2c[nH]c3ccccc23)C(N)=O)NC(=O)[C@@H](Cc2ccccc2)NC(=O)[C@H](CCCNC(=N)N)NC1=O,"Melanocortin receptor 5 (MC5R, Homo sapiens, UniProt P33032)","cAMP, agonist",HEK293,3 min,Emax,0%
C[S+]([O-])c1ccc(-c2nc(-c3ccncc3)c(-c3ccc(F)cc3)[nH]2)cc1 (stereo not drawn),PHIP BD2,"thermal stability, DSF",,10 µM,ΔTm,1.14 °C
COc1cc(Cl)c(C(=O)N[C@@H](CN[C@H]2CC[C@@H](N)CC2)Cc2ccc(C#N)cc2)cc1-c1ccc(CN[C@H](C)c2ccc(C)cc2)o1,STK35,"enzyme activity, inhibitor",,1 µM,remaining activity,98%
Oc1ccc(-c2nc(-c3ccncc3)c(-c3ccc(F)cc3)[nH]2)cc1,"Bromodomain-containing protein 9 (BRD9, Homo sapiens, UniProt Q9H8M2)","thermal stability, DSF",,10 µM,ΔTm,0.31 °C
Cn1c2c(c3ccc(Cl)c(Cl)c31)C(C#N)C1(CCCC1)NC2=O (stereo not drawn),ACVR2A,"thermal stability, DSF",,10 µM,ΔTm,0 °C
Cc1cnc(Nc2ccc(OCCN3CCCC3)cc2)nc1Nc1cccc(S(=O)(=O)NC(C)(C)C)c1,PHIP BD2,"thermal stability, DSF",,10 µM,ΔTm,0.6 °C
Cc1cnc(NC2CCOCC2)nc1-n1cnc(C(=O)NC(CN)c2cc(F)cc(Cl)c2)c1 (stereo not drawn),PIP4K2A,"enzyme activity, inhibitor, radiometric",,1 µM,remaining activity,102%
Cc1ccc(NC(=O)c2ccc(C)c(C(F)(F)F)c2)cc1C#Cc1nn(C2CCC(O)CC2)c2ncnc(N)c12 (stereo not drawn),PIP4K2A,"cell-free assay, inhibitor",,10 µM,remaining signal,100%
O=c1oc2c(O)c(O)cc3c(=O)oc4c(O)c(O)cc1c4c23,"Histone-lysine N-methyltransferase SETD7 (SETD7, Homo sapiens, UniProt Q8WTS6)",cell-free assay,,10 µM,inhibition,20%
